This is a sample that favours compounds with a hit; in the whole collection about 2.9% have one here.
HSP90 inh: HSP90 inhibitors, primary screen, cell lysate, luminescence. Heat shock protein HSP 90 (rabbit reticulocyte lysate; luciferase refolding). Rabbit reticulocyte lysate, luciferase refolding luminescence, 3 h. inhibition, % at 5.6 µM. 290,000 tested, 0.91% active. AID 1789, 2009;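 active = inhibition above the screen-wide mean plus 3 SD, computed separately per campaign, cut at about 16% in these data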;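 also: inhibitors lower the luminescence because luciferase stays unfolded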
SENP7 block: SENP7 protease inhibitors, primary screen, biochemical, luminescence, uHTS | Sentrin-specific protease 7 (Homo sapiens), Q9BQF6 | inhibition, % at 5 µM | recombinant SENP7, Z-RLRGG-aminoluciferin luminescence, 40 min | 330,000 tested, 1.5% active;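 active = inhibition above about 50% at the single test dose, limit read from the data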
SENP1 FRET inh: human SENP1 catalytic domain inhibitors, primary screen, biochemical, FRET, uHTS. 360,000 tested, 0.21% active. AID 624204, 2012. inhibition, % at 10 µM. recombinant SENP1 catalytic domain, CyPet-SUMO1-YPet FRET cleavage;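 active = inhibition at least 30% at 10 µM, raw YFP signal under a set limit, fluorescence ratio 0.5 to 1.5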
Target sequence (Q9P0U3 419-644 limits assumed): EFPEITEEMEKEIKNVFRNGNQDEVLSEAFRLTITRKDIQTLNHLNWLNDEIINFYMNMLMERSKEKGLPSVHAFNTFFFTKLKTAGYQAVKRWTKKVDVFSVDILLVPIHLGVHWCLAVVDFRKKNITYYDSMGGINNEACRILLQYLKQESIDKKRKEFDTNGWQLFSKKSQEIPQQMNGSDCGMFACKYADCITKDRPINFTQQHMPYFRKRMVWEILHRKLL
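Material – human SENP1 catalytic domain · Input – SENP1 enzyme, 20 pM final · Compound dosing – single concentration of 10 µM compound, 0.5% DMSO final · Timing – enzyme reaction for 50 min at room temperature, dark · Measured by – FRET fluorescence in CFP and YFP emission channels · Control set – no-enzyme wells low, DMSO-plus-enzyme wells high control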
SENP8 block-1: SENP8 protease inhibitors, primary screen, biochemical, luminescence. Sentrin-specific protease 8 (Homo sapiens), Q96LD8. 330,000 tested, 1.2% active. inhibition, % at 10 µM. purified SENP8, Z-RLRGG-aminoluciferin cleavage. AID 2540, 2010; in the data active = inhibition above about 50%
Target sequence (Q96LD8 whole entry, looked up): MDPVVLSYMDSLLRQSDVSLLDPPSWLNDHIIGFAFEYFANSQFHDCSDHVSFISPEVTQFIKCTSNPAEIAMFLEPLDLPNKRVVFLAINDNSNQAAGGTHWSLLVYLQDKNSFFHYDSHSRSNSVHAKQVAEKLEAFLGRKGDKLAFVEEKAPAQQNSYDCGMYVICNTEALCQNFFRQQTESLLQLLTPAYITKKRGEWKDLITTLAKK
SENP8 block-2: human SENP8 protease inhibitors, primary screen, biochemical, fluorescence, Nedd8 protein substrate, uHTS; Sentrin-specific protease 8 (Homo sapiens), Q96LD8; recombinant SENP8; inhibition, % at 20 µM; 360,000 tested, 0.64% active; AID 602440, 2012; in the data active = inhibition mostly above about 40%, no sharp cut-off; inactive = mostly below about 27%
SENP6 block: SENP6 protease inhibitors, primary screen, biochemical, luminescence, uHTS; Sentrin-specific protease 6 (Homo sapiens), Q9GZR1; Recombinant SENP6 catalytic domain, aminoluciferin luminescence; inhibition, % at 10 µM; 330,000 tested, 1.8% active; AID 2599, 2010;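 active = inhibition above about 50% at the single tested dose, limit read from the data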
SENP8 conf: SENP8 protease inhibitors, retest, confirmation, biochemical, luminescence, single concentration | shares compounds with SENP7 block | Recombinant SENP8, Z-RLRGG-aminoluciferin luminescence, 60 min | inhibition, % at 12.5 µM | 6,200 tested, 40% active | AID 488912, 2010;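 active = mean inhibition across replicates above about 50%, limit read from the data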
SENP6 confirm: SENP6 protease inhibitors, confirmation, biochemical, luminescence, single concentration; shares compounds with SENP7 block; recombinant SENP6, Z-RLRGG-aminoluciferin luminescence; inhibition, % at 12.5 µM; 6,200 tested, 58% active; AID 488915, 2010
SENP7 conf: SENP7 protease inhibitors, retest, confirmation, biochemical, luminescence, single concentration. recombinant SENP7, Z-RLRGG-aminoluciferin luminescence, 40 min. shares compounds with SENP7 block. 6,200 tested, 69% active. inhibition, % at 12.5 µM
Casp3 SENP sel: caspase-3 protease inhibitors, confirmation, selectivity assay for SENP inhibitor project, biochemical, single concentration; inhibition, % at 12.5 µM; 6,200 tested, 60% active; shares compounds with SENP7 block; purified caspase-3, Z-DEVD-aminoluciferin luminescence, 60 min; AID 488918, 2010;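 active = mean inhibition above about 50%, limit read from the data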
Target sequence (P42574 28-227 limits assumed): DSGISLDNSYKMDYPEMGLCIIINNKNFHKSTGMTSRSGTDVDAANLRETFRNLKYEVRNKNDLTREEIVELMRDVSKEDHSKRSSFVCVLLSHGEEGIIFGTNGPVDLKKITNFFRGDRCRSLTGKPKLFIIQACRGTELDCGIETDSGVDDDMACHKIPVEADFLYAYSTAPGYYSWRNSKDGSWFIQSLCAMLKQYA
SENP luc ctr: interferes with luciferase luminescence in SENP counter-screen; shares compounds with SENP7 block; Pre-incubated SENP8/Z-RLRGG-aminoluciferin, luciferase luminescence interference; inhibition, % at 12.5 µM; 6,200 tested, 39% active; AID 488919;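 active = mean inhibition above about 50% when retested at one dose, limit read from the data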
Each line names hits and unclear results; the compound was inactive in the other large screens (follow-up assays come after a bar, where shown).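 The calls were made as follows, unless noted: active = mean inhibition above about 50% in the one-dose retest (limit read from the data); inactive = the rest.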

COc1ccc(C(=O)N=c2sc3c(C)ccc(OC)c3n2C)cc1	SENP7 block 99, SENP8 block-1 90, SENP6 block 98 | SENP8 conf inactive | SENP6 confirm inactive | SENP7 conf inactive | Casp3 SENP sel inactive | SENP luc ctr inactive
Cc1ccc(CONC(=O)c2cccc(C)c2)cc1	SENP6 block 65 (no result: HSP90 inh) | SENP8 conf inactive | SENP6 confirm inactive | SENP7 conf 78 | Casp3 SENP sel 77 | SENP luc ctr 56
Cc1ccc(C(=O)/C=C/Nc2ccccc2C(N)=O)cc1	SENP7 block 90, SENP8 block-1 86, SENP6 block 95 | SENP8 conf inactive | SENP6 confirm 90 | SENP7 conf 102 | Casp3 SENP sel 94 | SENP luc ctr inactive
Cc1ccc(/C=N/Nc2ccc(C(=O)O)cc2)o1	SENP7 block 71, SENP8 block-1 78, SENP6 block 92 | SENP8 conf 65 | SENP6 confirm 58 | SENP7 conf 91 | Casp3 SENP sel 85 | SENP luc ctr 82
C(=N\N(c1ccccc1)c1ccccc1)/c1ccc2c(c1)OCO2	none
COc1ccc(NC(=S)Nc2cccc3ccccc23)cc1OC	SENP7 block 63, SENP8 block-1 77, SENP6 block 88 | SENP8 conf inactive | SENP6 confirm inactive | SENP7 conf inactive | Casp3 SENP sel inactive | SENP luc ctr inactive
Cc1ccc(C(=O)N=c2sccn2C)cc1C	SENP7 block 83, SENP8 block-1 67, SENP6 block 82 | SENP8 conf 70 | SENP6 confirm 70 | SENP7 conf 94 | Casp3 SENP sel 86 | SENP luc ctr 81
O=C(NNS(=O)(=O)c1ccccc1)c1ccc([N+](=O)[O-])cc1	SENP7 block 68 | SENP8 conf inactive | SENP6 confirm inactive | SENP7 conf inactive | Casp3 SENP sel inactive | SENP luc ctr inactive
COc1ccc(C(=O)Nc2nnc(SCC(=O)NC3CCCC3)s2)c(OC)c1	SENP7 block 62.9, SENP6 block 63.6 | SENP8 conf inactive | SENP6 confirm inactive | SENP7 conf inactive | Casp3 SENP sel inactive | SENP luc ctr inactive
Cc1ccc(/C=N/Nc2ccc(C(=O)O)cc2)s1	HSP90 inh 79, SENP8 block-1 97, SENP6 block 95 | SENP8 conf 52 | SENP6 confirm 101 | SENP7 conf 104 | Casp3 SENP sel 99 | SENP luc ctr 100
O=C(Nc1ccccc1)Nc1ccc2ocnc2c1	SENP7 block 76, SENP8 block-1 58 | SENP8 conf inactive | SENP6 confirm 64 | SENP7 conf 88 | Casp3 SENP sel 84 | SENP luc ctr inactive
O=C(Nc1cccc(F)c1)Nc1ccc2c(c1)OCO2	SENP7 block 96, SENP8 block-1 85, SENP6 block 93 | SENP8 conf 84 | SENP6 confirm 86 | SENP7 conf 99 | Casp3 SENP sel 86 | SENP luc ctr 80
COCC(=O)Nc1sc2c(c1C(=O)OC)CCCC2	none
Oc1ccccc1-c1cc(-c2cccc(F)c2)n[nH]1	SENP7 block 88, SENP8 block-1 88, SENP6 block 93 | SENP8 conf 95 | SENP6 confirm 95 | SENP7 conf 100 | Casp3 SENP sel 64 | SENP luc ctr 74
Cc1nc2ccc(C(=O)NCCCn3ccnc3)cn2c1N(C)CC1CCCCC1	none (no result: HSP90 inh, SENP7 block, SENP8 block-1, SENP6 block)
COc1ccc(NC(=O)c2nc3ccccc3s2)cc1	SENP7 block 97.2, SENP8 block-1 94.5, SENP6 block 94.8 | SENP8 conf inactive | SENP6 confirm 97.5 | SENP7 conf 102.5 | Casp3 SENP sel 93.5 | SENP luc ctr 75.2
Fc1ccc(NC(=S)N2CCc3ccccc32)cc1	none
FC(F)Oc1ccc(NC(=S)N2CCc3ccccc32)cc1	SENP6 block 50 | SENP8 conf inactive | SENP6 confirm inactive | SENP7 conf inactive | Casp3 SENP sel inactive | SENP luc ctr inactive
CC(=O)c1ccc(OCc2cc(C(=O)N3CC4C[C@@H]5CC3C[C@H](C4)C5)no2)cc1	none
N#Cc1cc(N)ccc1Sc1ccc(Cl)cc1	none
CSc1nc2nc3c(cn2n1)C(=O)CC(c1ccccc1)C3 (centres undefined)	none
CCOc1ccc(NC(=O)Cc2ccccc2)c([N+](=O)[O-])c1	none
CC(C)=CC(=O)Nc1ccc2c(c1)OCO2	SENP8 block-1 50, SENP6 block 63 | SENP8 conf 59 | SENP6 confirm 59 | SENP7 conf 84 | Casp3 SENP sel 86 | SENP luc ctr 63
COCCCN1C(=O)C(CC(=O)NCc2cccs2)CC(C(=O)N(C(C)C)C(C)C)=C1C (centres undefined)	none (no result: HSP90 inh, SENP7 block, SENP8 block-1, SENP6 block)
O=C(COC(=O)CCC(=O)c1cccs1)NC1CCCCC1	none (no result: HSP90 inh)
COc1ccc2cc3cc(C(=O)NCCCN4CCC(C)CC4)oc3nc2c1	none
CN(C)c1ccc(NC(=O)c2ccc(COc3cccc(Cl)c3)o2)cc1	none
NC(=O)c1ccccc1N/C=C/C(=O)c1ccc(Cl)cc1	SENP7 block 93, SENP8 block-1 64, SENP6 block 84 | SENP8 conf inactive | SENP6 confirm 78 | SENP7 conf 76 | Casp3 SENP sel 90 | SENP luc ctr inactive
CC(C)Cc1ccccc1O	none (no result: SENP1 FRET inh, SENP8 block-2)
Cc1ccc(NC(=O)c2ccccc2O)cc1	SENP6 block 53 | SENP8 conf 55 | SENP6 confirm 51 | SENP7 conf 78 | Casp3 SENP sel 61 | SENP luc ctr 66
c1ccc2c(c1)COc1c3ncccc3nn1-2	none (no result: HSP90 inh, SENP7 block, SENP8 block-1, SENP6 block)

Assay outcomes as filed in PubChem BioAssay.
